In ChEMBL document CHEMBL4376814, “Novel cyclin-dependent kinase 9 (CDK9) inhibitor with suppression of cancer stemness activity against non-small-cell lung cancer” (Eur J Med Chem, 2019):
Activity calls are given as the source filed them. The calls are words filed in the database; no cut-off is given here.

Tests used:
[1] = target: SRSF protein kinase 2 (Homo sapiens) (UniProt P78362); experiment: Inhibition of human SRPK2 (46 to end residues) at 1 uM using RSRSRSRSRSRSRSR as substrate measured after 40 mins in presence of [gamma33P]ATP by scintillation counting method relative to control
How it was run: (§1)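 Percent inhibition of kinase activity at a single compound concentration, measured by the outsourced Eurofins KinaseProfiler panel. Values are the mean of two independent experiments.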

[2] = test system: PI3-kinase p110-alpha/p85-alpha (Homo sapiens), P27986+P42336 [E542K]; experiment: Inhibition of recombinant full-length human PI3K p110alpha/p85alpha E542K mutant at 1 uM using phosphatidylinositol-4, 5-bisphosphate as substrate measured after 40 mins by HTRF assay relative to control
[3] = target: Serine/threonine-protein kinase WNK1 (Homo sapiens) (UniProt Q9H4A3); experiment: Inhibition of recombinant human WNK1 (1 to 491 residues) at 1 uM using MBP as substrate measured after 120 mins in presence of [gamma33P]ATP by scintillation counting method relative to control
[4] = target: Serine/threonine-protein kinase Nek6 (Homo sapiens) (UniProt Q9HC98); experiment: Inhibition of recombinant human NEK6 (2 to end residues) at 1 uM using FLAKSFGSPNRAY as substrate measured after 40 mins in presence of [gamma33P]ATP by scintillation counting method relative to control
Sequence of Serine/threonine-protein kinase Nek6 (Homo sapiens) (Q9HC98 whole entry, the tested form may be a part, canonical isoform): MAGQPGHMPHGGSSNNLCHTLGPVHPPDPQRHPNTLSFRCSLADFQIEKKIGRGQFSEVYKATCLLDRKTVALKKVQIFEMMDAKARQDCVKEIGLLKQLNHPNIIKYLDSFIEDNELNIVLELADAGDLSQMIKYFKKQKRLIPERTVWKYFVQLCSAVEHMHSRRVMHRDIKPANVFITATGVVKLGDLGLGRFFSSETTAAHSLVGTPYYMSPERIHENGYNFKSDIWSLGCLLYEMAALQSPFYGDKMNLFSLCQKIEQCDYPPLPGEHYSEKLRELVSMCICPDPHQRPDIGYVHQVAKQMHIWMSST

[5] = target: Casein kinase I isoform gamma-1 (Homo sapiens) (UniProt Q9HCP0); experiment: Inhibition of recombinant human CK1gamma1 (25 to 355 residues) at 1 uM using KRRRALS(p)VASLPGL as substrate measured after 40 mins in presence of [gamma33P]ATP by scintillation counting method relative to control
Sequence of Casein kinase I isoform gamma-1 (Homo sapiens) (Q9HCP0 whole entry, looked up, the tested form may be a part, canonical isoform): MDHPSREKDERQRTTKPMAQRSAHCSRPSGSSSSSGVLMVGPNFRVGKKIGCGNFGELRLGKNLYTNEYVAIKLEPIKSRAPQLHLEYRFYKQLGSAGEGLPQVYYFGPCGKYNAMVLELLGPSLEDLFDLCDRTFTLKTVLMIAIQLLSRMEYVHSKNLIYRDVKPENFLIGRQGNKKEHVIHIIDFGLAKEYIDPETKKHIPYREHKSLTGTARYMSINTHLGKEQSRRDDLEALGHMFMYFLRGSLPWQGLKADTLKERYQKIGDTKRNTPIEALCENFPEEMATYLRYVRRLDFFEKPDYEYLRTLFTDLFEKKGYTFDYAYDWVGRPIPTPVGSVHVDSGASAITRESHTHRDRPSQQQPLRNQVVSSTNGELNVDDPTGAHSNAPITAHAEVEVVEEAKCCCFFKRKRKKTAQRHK
How it was run: (§2)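 Single-point inhibition at 1 µM was measured in the Eurofins KinaseProfiler panel. Values are the mean of two independent experiments.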

[6] = target: Tyrosine-protein kinase HCK (Homo sapiens) (UniProt P08631); experiment: Inhibition of recombinant human HCK (230 to 497 residues) at 1 uM using Cdc2 peptide as substrate measured after 40 mins in presence of [gamma33P]ATP by scintillation counting method relative to control
Sequence of Tyrosine-protein kinase HCK (Homo sapiens) (P08631 2-526 limits assumed): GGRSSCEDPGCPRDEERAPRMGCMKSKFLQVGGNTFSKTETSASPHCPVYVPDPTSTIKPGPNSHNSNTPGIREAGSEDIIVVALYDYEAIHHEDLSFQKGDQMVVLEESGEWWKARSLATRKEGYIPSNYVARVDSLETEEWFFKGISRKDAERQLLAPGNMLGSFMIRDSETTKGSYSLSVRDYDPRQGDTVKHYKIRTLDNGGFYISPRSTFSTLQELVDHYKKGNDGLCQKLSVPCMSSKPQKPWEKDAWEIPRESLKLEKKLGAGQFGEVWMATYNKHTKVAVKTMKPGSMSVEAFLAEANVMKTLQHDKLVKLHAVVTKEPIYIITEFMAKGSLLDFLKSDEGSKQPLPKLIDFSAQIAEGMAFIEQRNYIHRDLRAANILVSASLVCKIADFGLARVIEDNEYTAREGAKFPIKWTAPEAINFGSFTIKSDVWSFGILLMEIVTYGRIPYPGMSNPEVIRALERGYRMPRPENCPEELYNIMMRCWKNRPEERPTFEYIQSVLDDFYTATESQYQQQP

[7] = target: MAPK/MAK/MRK overlapping kinase (Homo sapiens) (UniProt Q9UQ07); experiment: Inhibition of recombinant human MOK (1 to 343 residues) at 1 uM using RSRSRSRSRSRSRSR as substrate measured after 40 mins in presence of [gamma33P]ATP by scintillation counting method relative to control
[8] = target: Eukaryotic translation initiation factor 2-alpha kinase 1 (Homo sapiens) (UniProt Q9BQI3); experiment: Inhibition of recombinant human HRI (140 to end residues) at 1 uM using RSRSRSRSRSRSRSR as substrate measured after 120 mins in presence of [gamma33P]ATP by scintillation counting method relative to control
Sequence of Eukaryotic translation initiation factor 2-alpha kinase 1 (Homo sapiens) (Q9BQI3 whole entry): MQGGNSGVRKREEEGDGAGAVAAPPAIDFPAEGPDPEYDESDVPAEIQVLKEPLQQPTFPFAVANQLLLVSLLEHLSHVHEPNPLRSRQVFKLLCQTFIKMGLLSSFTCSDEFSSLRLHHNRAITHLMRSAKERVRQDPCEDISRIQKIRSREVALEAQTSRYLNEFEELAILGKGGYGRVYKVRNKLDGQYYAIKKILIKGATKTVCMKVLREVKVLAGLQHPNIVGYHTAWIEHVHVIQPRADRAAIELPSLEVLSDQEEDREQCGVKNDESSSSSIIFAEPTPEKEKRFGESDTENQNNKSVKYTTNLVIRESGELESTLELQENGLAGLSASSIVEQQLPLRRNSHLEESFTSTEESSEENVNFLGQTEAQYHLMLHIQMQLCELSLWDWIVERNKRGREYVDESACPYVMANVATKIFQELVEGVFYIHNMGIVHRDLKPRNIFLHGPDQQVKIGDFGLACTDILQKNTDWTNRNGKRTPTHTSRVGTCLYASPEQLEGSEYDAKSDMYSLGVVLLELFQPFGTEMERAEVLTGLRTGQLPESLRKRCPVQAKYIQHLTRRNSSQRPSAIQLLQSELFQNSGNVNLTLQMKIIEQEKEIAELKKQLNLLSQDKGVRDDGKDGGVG

[9] = test system: Tyrosine-protein kinase ABL1 (Homo sapiens), P00519 [Q252H]; experiment: Inhibition of recombinant human ABL Q252H mutant (27 to end residues) at 1 uM using EAIYAAPFAKKK as substrate measured after 40 mins in presence of [gamma33P]ATP by scintillation counting method relative to control
[10] = target: CDK4/Cyclin D3 (Homo sapiens) (UniProt P11802+P30281); experiment: Inhibition of recombinant full-length human CDK4/cyclinD3 at 1 uM using Rb fragment as substrate measured after 40 mins in presence of [gamma33P]ATP by scintillation counting method relative to control; type: protein-complex assay; how it was run: as §1
[11] = target: G protein-coupled receptor kinase 5 (Homo sapiens) (UniProt P34947); experiment: Inhibition of recombinant full-length human GRK5 at 1 uM using casein as substrate measured after 40 mins in presence of [gamma33P]ATP by scintillation counting method relative to control
Sequence of G protein-coupled receptor kinase 5 (Homo sapiens) (P34947 whole entry, looked up, the tested form may be a part): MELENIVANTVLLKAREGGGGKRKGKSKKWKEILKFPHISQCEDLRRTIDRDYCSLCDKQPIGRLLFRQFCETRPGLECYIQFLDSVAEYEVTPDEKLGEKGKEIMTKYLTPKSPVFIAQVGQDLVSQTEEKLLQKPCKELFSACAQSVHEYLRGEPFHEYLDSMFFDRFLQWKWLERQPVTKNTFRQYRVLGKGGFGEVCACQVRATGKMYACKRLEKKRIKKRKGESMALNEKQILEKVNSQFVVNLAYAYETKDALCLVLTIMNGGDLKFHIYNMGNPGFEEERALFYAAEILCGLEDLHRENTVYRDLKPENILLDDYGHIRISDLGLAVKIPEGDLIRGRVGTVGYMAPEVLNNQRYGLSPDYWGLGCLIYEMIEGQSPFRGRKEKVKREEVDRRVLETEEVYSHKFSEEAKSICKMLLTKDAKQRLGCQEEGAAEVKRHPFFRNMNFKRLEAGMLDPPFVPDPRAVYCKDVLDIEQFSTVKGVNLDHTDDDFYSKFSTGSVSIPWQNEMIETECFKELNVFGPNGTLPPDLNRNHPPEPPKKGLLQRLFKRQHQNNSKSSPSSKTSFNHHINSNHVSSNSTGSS

[12] = target: Serine/threonine-protein kinase PLK2 (Homo sapiens) (UniProt Q9NYY3); experiment: Inhibition of human Snk (65 to 409 residues) at 1 uM using casein as substrate measured after 40 mins in presence of [gamma33P]ATP by scintillation counting method relative to control; how it was run: as §1
[13] = target: Ribosomal protein S6 kinase alpha-2 (Homo sapiens) (UniProt Q15349); experiment: Inhibition of human Rsk2 (2 to end residues) at 1 uM using KKKNRTLSVA as substrate measured after 40 mins in presence of [gamma33P]ATP by scintillation counting method relative to control; how it was run: as §1
[14] = target: Serine/threonine-protein kinase haspin (Homo sapiens) (UniProt Q8TF76); experiment: Inhibition of recombinant human haspin (471 to end residues) at 1 uM using RARTLSFAEPG as substrate measured after 40 mins in presence of [gamma33P]ATP by scintillation counting method relative to control; how it was run: as §2
[15] = target: Serine/threonine-protein kinase Sgk3 (Homo sapiens) (UniProt Q96BR1); experiment: Inhibition of human SGK3 (119 to end residues) at 1 uM using GRPRTSSFAEGKK as substrate measured after 40 mins in presence of [gamma33P]ATP by scintillation counting method relative to control; how it was run: as §1
Sequence of Serine/threonine-protein kinase Sgk3 (Homo sapiens) (Q96BR1 whole entry, the tested form may be a part): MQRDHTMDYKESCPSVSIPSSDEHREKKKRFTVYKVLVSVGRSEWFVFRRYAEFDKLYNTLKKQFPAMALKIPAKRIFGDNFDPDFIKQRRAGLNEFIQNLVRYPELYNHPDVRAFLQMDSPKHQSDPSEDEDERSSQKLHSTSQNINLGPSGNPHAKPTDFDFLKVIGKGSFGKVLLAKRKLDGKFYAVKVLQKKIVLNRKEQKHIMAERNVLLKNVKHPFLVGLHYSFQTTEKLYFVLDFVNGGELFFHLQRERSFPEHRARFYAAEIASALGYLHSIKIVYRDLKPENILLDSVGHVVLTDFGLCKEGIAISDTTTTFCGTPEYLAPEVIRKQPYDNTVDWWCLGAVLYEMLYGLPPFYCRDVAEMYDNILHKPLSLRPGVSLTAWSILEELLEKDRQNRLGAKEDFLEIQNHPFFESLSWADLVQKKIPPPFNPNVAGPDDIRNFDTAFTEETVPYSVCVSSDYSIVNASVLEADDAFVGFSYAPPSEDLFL

[16] = target: TRAF2 and NCK-interacting protein kinase (Homo sapiens) (UniProt Q9UKE5); experiment: Inhibition of human TNIK (1 to 367 residues) at 1 uM using RLGRDKYKTLRQIRQ as substrate measured after 40 mins in presence of [gamma33P]ATP by scintillation counting method relative to control; how it was run: as §1
Sequence of TRAF2 and NCK-interacting protein kinase (Homo sapiens) (Q9UKE5 whole entry, looked up, the tested form may be a part): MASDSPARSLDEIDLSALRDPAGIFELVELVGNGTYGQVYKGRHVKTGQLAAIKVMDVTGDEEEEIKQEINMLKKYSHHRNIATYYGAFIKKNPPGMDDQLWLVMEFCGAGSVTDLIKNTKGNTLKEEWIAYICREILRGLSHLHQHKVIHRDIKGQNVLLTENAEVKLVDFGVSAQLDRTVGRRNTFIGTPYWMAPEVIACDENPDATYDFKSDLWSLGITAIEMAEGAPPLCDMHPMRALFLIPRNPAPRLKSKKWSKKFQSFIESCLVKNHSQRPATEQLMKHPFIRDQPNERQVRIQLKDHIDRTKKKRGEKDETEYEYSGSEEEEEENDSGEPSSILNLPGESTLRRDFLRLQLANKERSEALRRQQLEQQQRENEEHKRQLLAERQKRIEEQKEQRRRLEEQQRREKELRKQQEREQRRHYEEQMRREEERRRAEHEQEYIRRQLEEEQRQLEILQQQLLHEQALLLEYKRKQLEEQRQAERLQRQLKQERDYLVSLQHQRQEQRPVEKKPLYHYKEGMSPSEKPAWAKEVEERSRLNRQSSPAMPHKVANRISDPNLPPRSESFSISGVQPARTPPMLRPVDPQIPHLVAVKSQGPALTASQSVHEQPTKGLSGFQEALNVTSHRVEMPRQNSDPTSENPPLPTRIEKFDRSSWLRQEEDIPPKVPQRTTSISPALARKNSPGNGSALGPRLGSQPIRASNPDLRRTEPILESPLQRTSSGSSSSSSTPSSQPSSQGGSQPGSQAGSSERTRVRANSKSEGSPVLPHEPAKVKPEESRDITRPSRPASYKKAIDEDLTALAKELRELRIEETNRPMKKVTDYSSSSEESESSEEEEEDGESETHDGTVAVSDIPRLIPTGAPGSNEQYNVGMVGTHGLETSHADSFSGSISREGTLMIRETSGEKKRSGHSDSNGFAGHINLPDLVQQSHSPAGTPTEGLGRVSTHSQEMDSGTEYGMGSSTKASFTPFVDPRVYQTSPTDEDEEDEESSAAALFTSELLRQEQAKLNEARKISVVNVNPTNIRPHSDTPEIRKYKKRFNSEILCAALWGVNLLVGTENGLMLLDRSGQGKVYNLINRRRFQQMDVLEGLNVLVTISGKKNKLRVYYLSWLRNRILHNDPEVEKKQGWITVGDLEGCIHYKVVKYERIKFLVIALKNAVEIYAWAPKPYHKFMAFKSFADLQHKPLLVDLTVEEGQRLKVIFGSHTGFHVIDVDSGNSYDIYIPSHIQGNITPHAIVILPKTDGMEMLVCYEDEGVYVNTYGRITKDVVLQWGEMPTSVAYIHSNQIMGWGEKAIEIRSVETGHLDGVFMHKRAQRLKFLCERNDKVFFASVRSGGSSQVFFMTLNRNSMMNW

[17] = target: Cyclin-dependent kinase 9 (Homo sapiens) (UniProt P50750); details: 0.25 uM
[18] = target: Serine/threonine-protein kinase MRCK alpha (Homo sapiens) (UniProt Q5VT25); experiment: Inhibition of recombinant human MRCKalpha (1 to 473 residues) at 1 uM using KKRNRTLTV as substrate measured after 40 mins in presence of [gamma33P]ATP by scintillation counting method relative to control
[19] = target: Protein kinase C gamma type (Homo sapiens) (UniProt P05129); experiment: Inhibition of recombinant full-length human PKCgamma at 1 uM using histone H1 as substrate measured after 40 mins in presence of [gamma33P]ATP by scintillation counting method relative to control
[20] = target: Epidermal growth factor receptor (Homo sapiens) (UniProt P00533); experiment: Inhibition of recombinant human EGFR (696 to end residues) at 1 uM using poly (Glu,Tyr) 4:1 as substrate incubated for 40 mins in presence of [gamma-33P]ATP at Km concentration by radiometric assay relative to control
NCI-H1299 = experiment: Downregulation of cyclin T1 expression in human H1299 cells at 0.25 to 1 uM after 24 hrs by Western blot analysis; type: functional, cell-based
How it was run: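 A549 and H1299 cells treated for 24 h with serial dilutions alongside a DMSO control. Protein extracts resolved and immunoblotted.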

[21] = test system: Homeodomain-interacting protein kinase 2 (Homo sapiens), Q9H2X6 [UNDEFINED MUTATION]; experiment: Inhibition of recombinant human HIPK2 I471N mutant (165 to 564 residues) at 1 uM using myelin basic protein as substrate measured after 40 mins in presence of [gamma33P]ATP by scintillation counting method relative to control

## CN(C)C(=O)c1cc2cnc(Nc3ccc(NC(=O)CCCCCCCN=C=S)cc3)nc2n1C1CCCC1
[1]
  inhibition: 4%
[2]
  inhibition: 10%
[3]
  inhibition: 6%
[4]
  inhibition: 4%
[5]
  inhibition: 11%
[6]
  inhibition: 9%
[7]
  inhibition: 21%
[8]
  inhibition: 30%
[9]
  inhibition: 48%
[10]
  inhibition: 87%
[11]
  inhibition: -2%
[12]
  inhibition: 4%
[13]
  inhibition: 19%
[14]
  inhibition: 11%
[15]
  inhibition: 4%
[16]
  inhibition: 69%
[17]
  inhibition: Active
[18]
  inhibition: -5%
[19]
  inhibition: 86%
[20]
  inhibition: 21%
NCI-H1299
  Activity: Active
[21]
  inhibition: 7%
